Laboratory results reported in ChEMBL document CHEMBL4229548, “Design, synthesis and biological evaluation of lazabemide derivatives as inhibitors of monoamine oxidase” (Bioorg Med Chem, 2018).
The source made the active and inactive calls. The calls are words filed in the database; no cut-off is given here.

What was measured:
[1] = Acute toxicity in po dosed rat; assay type: organism-based; settings: in vivo
Rattus norvegicus [2] = experiment: In-vivo inhibition of MAOA in rat brain at 20 mg/kg/day, po administered for 1 week measured post last dose; assay type: functional, organism-based
Rattus norvegicus [3] = experiment: In-vivo inhibition of MAOA in rat plasma at 20 mg/kg/day, po administered for 1 week measured post last dose; assay type: functional, organism-based
Rattus norvegicus [4] = experiment: In-vivo inhibition of MAO in rat assessed as 5-hydroxytryptamine level in brain at 20 mg/kg/day, po administered for 1 week measured post last dose by HPLC method (reference value: 0.211 +/- 0.03 ng/mg); assay type: functional
Rattus norvegicus [5] = experiment: In-vivo inhibition of MAO in rat assessed as dopamine level in plasma at 20 mg/kg/day, po administered for 1 week measured post last dose by HPLC method (reference value: 121.3 +/- 10.1 ng/ml); assay type: functional
Rattus norvegicus [6] = experiment: In-vivo inhibition of MAO in rat assessed as dopamine level in brain at 20 mg/kg/day, po administered for 1 week measured post last dose by HPLC method (reference value: 0.459 +/- 0.07 ng/mg); assay type: functional
Rattus norvegicus [7] = experiment: In-vivo inhibition of MAO in rat assessed as 5-hydroxytryptamine level in plasma at 20 mg/kg/day, po administered for 1 week measured post last dose by HPLC method (reference value: 67.4 +/- 5.9 ng/ml); assay type: functional
Rattus norvegicus [8] = experiment: In-vivo inhibition of MAO in rat assessed as norepinephrine level in brain at 20 mg/kg/day, po administered for 1 week measured post last dose by HPLC method (reference value: 1.438 +/- 0.054 ng/mg); assay type: functional
Rattus norvegicus [9] = experiment: In-vivo inhibition of MAO in rat assessed as norepinephrine level in plasma at 20 mg/kg/day, po administered for 1 week measured post last dose by HPLC method (reference value: 200 +/- 13.2 ng/ml); assay type: functional
[10] = biological target: T1, Amine oxidase [flavin-containing] A (Rattus norvegicus, UniProt P21396); experiment: Inhibition of rat MAOA using 5-hydroxytryptamine as substrate pretreated for 1200 secs followed by substrate addition and measured after 3600 secs
T1 sequence (P21396 whole entry): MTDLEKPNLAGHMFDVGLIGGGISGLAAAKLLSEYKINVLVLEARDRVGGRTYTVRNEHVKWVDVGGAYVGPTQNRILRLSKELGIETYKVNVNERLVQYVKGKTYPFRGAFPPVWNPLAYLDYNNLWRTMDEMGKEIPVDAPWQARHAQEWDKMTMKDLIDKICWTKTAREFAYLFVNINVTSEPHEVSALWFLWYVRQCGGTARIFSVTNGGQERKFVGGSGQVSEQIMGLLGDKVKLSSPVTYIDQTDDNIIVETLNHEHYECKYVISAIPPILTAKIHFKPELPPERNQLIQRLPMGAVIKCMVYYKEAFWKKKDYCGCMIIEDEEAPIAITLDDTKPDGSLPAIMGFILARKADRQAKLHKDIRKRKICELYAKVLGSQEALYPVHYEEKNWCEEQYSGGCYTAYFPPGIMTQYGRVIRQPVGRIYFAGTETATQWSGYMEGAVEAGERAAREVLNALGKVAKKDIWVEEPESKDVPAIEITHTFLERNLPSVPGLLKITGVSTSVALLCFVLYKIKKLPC

[11] = biological target: T2, Amine oxidase [flavin-containing] B (Rattus norvegicus, UniProt P19643); experiment: Inhibition of rat MAOB using benzylamine as substrate pretreated for 1200 secs followed by substrate addition and measured after 3600 secs
T2 sequence (P19643 whole entry): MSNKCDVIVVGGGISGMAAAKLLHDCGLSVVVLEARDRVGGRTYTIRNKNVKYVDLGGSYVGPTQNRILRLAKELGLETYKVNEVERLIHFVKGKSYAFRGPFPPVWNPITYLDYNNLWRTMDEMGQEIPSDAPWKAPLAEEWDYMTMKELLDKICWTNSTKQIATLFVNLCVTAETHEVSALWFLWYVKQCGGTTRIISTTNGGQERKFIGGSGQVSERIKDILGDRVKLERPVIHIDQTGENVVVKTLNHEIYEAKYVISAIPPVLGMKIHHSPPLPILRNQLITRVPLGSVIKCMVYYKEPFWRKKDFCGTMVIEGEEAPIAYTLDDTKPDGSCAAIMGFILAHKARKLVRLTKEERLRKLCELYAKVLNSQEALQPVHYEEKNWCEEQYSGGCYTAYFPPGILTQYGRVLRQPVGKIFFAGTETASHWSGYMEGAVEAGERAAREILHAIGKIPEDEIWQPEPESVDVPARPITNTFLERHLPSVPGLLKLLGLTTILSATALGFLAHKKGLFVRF
Outline: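 Enzyme: liver mitochondrial MAO prepared by sucrose differential centrifugation and held in 100 mmol/L K-phosphate pH 7.9. Inhibitor pre-incubated with enzyme 1200 s at 37 °C, 5% CO2. Benzylamine was added (final 2 mmol/L; MAO final 0.15 mg/mL) and reacted 3600 s. Stopped with 10% perchloric acid. Benzaldehyde extracted into cyclohexane and read at A240. DMSO blank.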

Rattus norvegicus [12] = experiment: In-vivo inhibition of MAOB in rat brain at 20 mg/kg/day, po administered for 1 week measured post last dose; assay type: functional, organism-based
Rattus norvegicus [13] = experiment: In-vivo inhibition of MAOB in rat plasma at 20 mg/kg/day, po administered for 1 week measured post last dose; assay type: functional, organism-based

Row | SMILES | LD50 [1] [mg/kg] | inhibition (Rattus norvegicus [2]) | inhibition (Rattus norvegicus [3]) | Activity (Rattus norvegicus [4]) [ng/mg] | Activity (Rattus norvegicus [5]) [ng/mL] | Activity (Rattus norvegicus [6]) [ng/mg] | Activity (Rattus norvegicus [7]) [ng/mL] | Activity (Rattus norvegicus [8]) [ng/mg] | Activity (Rattus norvegicus [9]) [ng/mL] | IC50 [10] [µM] | IC50 [11] [µM] | inhibition (Rattus norvegicus [12]) | inhibition (Rattus norvegicus [13])
1 | NCCNC(=O)c1ccc(Cl)cn1 [LAZABEMIDE] | 1000 to 2000 | – | – | – | – | – | – | – | – | – | – | – | –
2 | O=C(NCO)c1ccc(Cl)cc1 | 3000 | Active | Active | 0.545 | 231.1 | 0.832 | 123.2 | 2.64 | 436.9 | 7.49 | 1440 | – | –
3 | O=C(NCCBr)c1ccc(Cl)cn1 | – | – | – | – | – | – | – | – | – | 790 | 24.8 | – | –
4 | O=C(NCCBr)c1ccc(Cl)cc1 | – | – | – | – | – | – | – | – | – | 26.8 | 895 | – | –
5 | O=C(NCO)c1ccc(Cl)cn1 | 3000 | – | – | 0.469 | 201.3 | 0.667 | 100.6 | 4.12 | 569.2 | – | – | Active | Active
6 | NCCCNC(=O)c1ccc(Cl)cc1 | – | – | – | – | – | – | – | – | – | 24.5 | 1610 | – | –
7 | O=C(NCCO)c1ccc(Cl)cc1 | 3090 | Active | Active | 0.753 | 379.4 | 1.51 | 214.8 | 3.73 | 452.7 | – | – | – | –
8 | NCCNC(=O)c1ccc(Cl)cc1 | 2810 | Active | Active | 0.613 | 307.5 | 1.21 | 150.4 | 3.13 | 440.4 | – | – | – | –
9 | O=C(NCCN1CCOCC1)c1ccc(Cl)cc1 [MOCLOBEMIDE] | – | – | – | – | – | – | – | – | – | – | 783 | – | –
10 | O=C(NCCO)c1ccc(Cl)cn1 | 3060 | – | – | 0.515 | 211.6 | 0.768 | 116.4 | 4.99 | 628.3 | – | – | Active | Active
